# Measured values from different studies.
SMILES,tested on,assay,test system,conditions,quantity,result
Cc1cc(/C=C/C#N)cc(C)c1Nc1ccnc(Nc2ccc(C#N)cc2)n1,MT4,"cell growth or viability, MTT",,5 days,CC50,> 5.46 µM
N#Cc1ccc(C[C@H](Nc2c(Nc3ccc(F)cc3)c(=O)c2=O)C(=O)N2CCc3ccccc32)cc1,,metabolic stability,"rat, liver microsomes","10 µM, 30 min, pH 7.4",compound remaining,35%
Cc1cc(C#N)cc(C)c1Oc1nc(Nc2ccc(C#N)cc2)nc(N)c1Br,MT4,"cell growth or viability, MTT",,5 days,CC50,> 4.59 µM
N#C[C@@]1(c2ccc3c(N)ncnn23)O[C@H](CO)[C@@H](O)[C@H]1O,,,"dog, plasma",1 µM,fraction unbound,0.881
NS(=O)(=O)c1nnc(NC(=O)CCC2CC3CCC2C3)s1 (stereo not shown),,metabolic stability,"mouse, liver microsomes",1 h,compound remaining,41%
N#Cc1ccc(C[C@H](Nc2ncc(-c3ccc(F)cc3)o2)C(=O)N2CCc3ccccc32)cc1,,metabolic stability,"rat, liver microsomes","10 µM, 30 min, pH 7.4",compound remaining,40%
NS(=O)(=O)c1nnc(NC(=O)C2CCCC3(CCCCC3)C2)s1 (stereo not shown),,metabolic stability,"mouse, liver microsomes",1 h,compound remaining,47.7%
N#Cc1ccc(C[C@H](NC(=O)c2cc3ccc(F)cc3[nH]2)C(=O)N2CCc3ccccc32)cc1,,metabolic stability,"rat, liver microsomes","10 µM, 30 min, pH 7.4",compound remaining,90%
Cc1cn([C@H]2C[C@H](N=[N+]=[N-])[C@@H](CO)O2)c(=O)[nH]c1=O,MT4,"cell growth or viability, MTT",,5 days,CC50,> 7.48 µM
COc1cc(-c2cc(C(C)=O)n3ccccc23)c(OC)cc1Cn1ccnc1,,metabolic stability,"rat, liver microsomes","1 µM, 1 h, pH 7.4",compound remaining,62%
